Assays:
[1] = molecular target: Voltage-gated inwardly rectifying potassium channel KCNH2 (Homo sapiens, UniProt Q12809); experiment: Inhibition of human ERG at 10 uM
[2] = molecular target: Metabotropic glutamate receptor 2 (Homo sapiens, UniProt Q14416, E273D); experiment: Agonist activity at human recombinant mGlu2 receptor E273D mutant expressed in AV12 cells assessed as stimulation of Ca2+ mobilization after 1 hr by FLIPR assay; format: functional, cell-based
[3] = molecular target: Metabotropic glutamate receptor 3 (Homo sapiens, UniProt Q14832, D279E); experiment: Agonist activity at human recombinant mGlu3 receptor D279E mutant expressed in AV12 cells assessed as stimulation of Ca2+ mobilization after 1 hr by FLIPR assay; format: functional, cell-based
Chain of Metabotropic glutamate receptor 3 (Homo sapiens, UniProt Q14832, D279E) (Q14832 23-879 D279E limits assumed): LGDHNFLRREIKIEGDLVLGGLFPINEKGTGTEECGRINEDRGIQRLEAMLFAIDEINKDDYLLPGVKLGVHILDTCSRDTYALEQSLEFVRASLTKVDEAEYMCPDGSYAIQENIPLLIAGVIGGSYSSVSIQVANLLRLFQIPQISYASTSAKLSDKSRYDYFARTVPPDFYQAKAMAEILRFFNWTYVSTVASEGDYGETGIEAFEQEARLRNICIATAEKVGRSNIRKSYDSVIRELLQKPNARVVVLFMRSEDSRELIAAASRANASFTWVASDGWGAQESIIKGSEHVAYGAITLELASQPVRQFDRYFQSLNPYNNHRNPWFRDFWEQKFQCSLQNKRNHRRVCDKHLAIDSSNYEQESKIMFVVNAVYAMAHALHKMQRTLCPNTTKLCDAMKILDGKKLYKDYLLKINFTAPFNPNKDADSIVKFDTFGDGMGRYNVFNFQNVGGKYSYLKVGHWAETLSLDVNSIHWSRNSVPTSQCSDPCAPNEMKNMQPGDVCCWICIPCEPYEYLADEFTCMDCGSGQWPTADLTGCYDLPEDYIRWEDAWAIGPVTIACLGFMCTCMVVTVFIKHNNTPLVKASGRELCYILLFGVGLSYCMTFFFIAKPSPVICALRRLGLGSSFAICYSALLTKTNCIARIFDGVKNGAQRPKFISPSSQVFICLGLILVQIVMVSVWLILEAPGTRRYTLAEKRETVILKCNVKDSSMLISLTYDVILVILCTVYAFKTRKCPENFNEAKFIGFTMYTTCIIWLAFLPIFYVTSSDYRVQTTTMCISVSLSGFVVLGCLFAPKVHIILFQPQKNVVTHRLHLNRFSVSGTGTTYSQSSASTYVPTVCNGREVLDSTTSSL

[4] = molecular target: Metabotropic glutamate receptor 3 (Homo sapiens, UniProt Q14832, Q306L); experiment: Agonist activity at human recombinant mGlu3 receptor Q306L mutant expressed in AV12 cells assessed as stimulation of Ca2+ mobilization after 1 hr by FLIPR assay; format: functional, cell-based
Chain of Metabotropic glutamate receptor 3 (Homo sapiens, UniProt Q14832, Q306L) (Q14832 23-879 Q306L limits assumed): as the sequence (Q14832 23-879 D279E limits assumed) above, with E257D, Q284L counted along it

[5] = molecular target: Metabotropic glutamate receptor 3 (Homo sapiens, UniProt Q14832, D279E/Q306L); experiment: Agonist activity at human recombinant mGlu3 receptor D279E and Q306L mutant expressed in AV12 cells assessed as stimulation of Ca2+ mobilization after 1 hr by FLIPR assay; format: functional, cell-based
Chain of Metabotropic glutamate receptor 3 (Homo sapiens, UniProt Q14832, D279E/Q306L) (Q14832 23-879 D279E/Q306L limits assumed): as the sequence (Q14832 23-879 D279E limits assumed) above, with Q284L counted along it

[6] = Aqueous solubility of the compound at pH 7.4; format: physicochemical
[7] = Metabolic stability of the compound in mouse hepatocytes assessed as loss of compound at 2 uM; format: ADME, cell-based, Hepatocyte; conditions: read-out: Drug degradation
Method in brief: (§1)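 Hepatocytes from mouse, rat, dog and human; compound tested at 2 µM; percent loss of parent compound measured.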

[8] = Metabolic stability of the compound in dog hepatocytes assessed as loss of compound at 2 uM; format: ADME, cell-based, Canis lupus familiaris, Hepatocyte; conditions: read-out: Drug degradation; method in brief: as §1
[9] = molecular target: CYP2D6 (Homo sapiens, UniProt P10635); experiment: Inhibition of human CYP2D6 at 10 uM; format: ADME
Method in brief: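 Inhibition of human CYP isoforms was measured with the compound tested at 10 µM.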

[10] = Fraction unbound in human plasma; format: ADME, cell-free
[11] = Volume of distribution at steady state in Sprague-Dawley rat at 1 mg/kg, iv; format: ADME, organism-based; conditions: in vivo, read-out: Vdss
Method in brief: (§2)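 Compound dissolved in water, pH adjusted to 7–7.5 with NaOH; single dose to fasted male Sprague–Dawley rats (~250 g) by oral gavage, intravenous or intraperitoneal route. Serial blood (11–12 samples per rat) from jugular vein catheter into EDTA tubes, centrifuged, frozen; 25 µL plasma mixed with methanol:water (1:1) containing analogue internal standard.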

[12] = Cmax in Sprague-Dawley rat at 5 mg/kg, po; format: ADME, organism-based; design: dose 5 mg/kg, route oral; conditions: in vivo
Method in brief: (§3)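 Fasted male Sprague–Dawley rats (~250 g) received a single dose of compound dissolved in water and adjusted to pH 7–7.5 with NaOH, given iv, by oral gavage or ip. Serial blood samples (11–12 per rat) were drawn from a jugular vein catheter into EDTA and kept frozen. Plasma was mixed with methanol:water (1:1) containing an analogue internal standard for analysis. Mean plasma parameters are reported.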

[13] = Half life in Sprague-Dawley rat at 5 mg/kg, po; format: ADME, organism-based; conditions: in vivo; method in brief: as §3
[14] = Oral bioavailability in Sprague-Dawley rat at 5 mg/kg; format: ADME, organism-based; conditions: in vivo; method in brief: as §2
[15] = Tmax in Sprague-Dawley rat at 3 mg/kg, ip; format: ADME, organism-based; conditions: in vivo; method in brief: as §2
[16] = Cmax in Sprague-Dawley rat at 10 mg/kg, ip; format: ADME, organism-based; design: dose 10 mg/kg, route intraperitoneal; conditions: in vivo; method in brief: as §3
[17] = Tmax in Sprague-Dawley rat at 10 mg/kg, ip; format: ADME, organism-based; conditions: in vivo; method in brief: as §2
[18] = Half life in Sprague-Dawley rat at 10 mg/kg, ip; format: ADME, organism-based; conditions: in vivo; method in brief: as §3
[19] = Bioavailability in Sprague-Dawley rat at 10 mg/kg, ip; format: ADME, organism-based; conditions: in vivo; method in brief: as §3
[20] = Plasma concentration in Sprague-Dawley rat at 10 mg/kg, ip after 1 hr; format: ADME, organism-based
Method in brief: (§4)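 Separate experiment: single ip doses of 1, 3 and 10 mg/kg to rats, compound in water adjusted to pH 7–7.5 with NaOH; plasma (with csf) sampled at 0.5, 1 and 4 h; mean plasma concentrations ± SEM reported.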

[21] = Plasma concentration in Sprague-Dawley rat at 3 mg/kg, ip after 4 hrs; format: ADME, organism-based; method in brief: as §4
[22] = Drug level in Sprague-Dawley rat cerebrospinal fluid at 3 mg/kg, ip after 0.5 hrs; format: ADME, organism-based; conditions: read-out: Drug uptake
Method in brief: (§5)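 Male Sprague–Dawley rats received single ip doses of 1, 3 or 10 mg/kg. Cerebrospinal fluid and plasma levels were determined at 0.5, 1 and 4 h. Mean csf concentration (nM ± SEM) is reported.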

[23] = molecular target: Metabotropic glutamate receptor 2 (Homo sapiens, UniProt Q14416); experiment: Agonist activity at human recombinant mGlu2 receptor expressed in AV12 cells assessed as stimulation of Ca2+ mobilization after 1 hr by FLIPR assay; format: functional, cell-based
[24] = molecular target: Metabotropic glutamate receptor 3 (Homo sapiens, UniProt Q14832); experiment: Antagonist activity at human recombinant mGlu3 receptor expressed in AV12 cells assessed as reversal of DCG-4-inhibited, forskolin-stimulated cAMP production after 1 hr by fluorescence assay; format: functional, cell-based
Chain of Metabotropic glutamate receptor 3 (Homo sapiens, UniProt Q14832) (Q14832 whole entry): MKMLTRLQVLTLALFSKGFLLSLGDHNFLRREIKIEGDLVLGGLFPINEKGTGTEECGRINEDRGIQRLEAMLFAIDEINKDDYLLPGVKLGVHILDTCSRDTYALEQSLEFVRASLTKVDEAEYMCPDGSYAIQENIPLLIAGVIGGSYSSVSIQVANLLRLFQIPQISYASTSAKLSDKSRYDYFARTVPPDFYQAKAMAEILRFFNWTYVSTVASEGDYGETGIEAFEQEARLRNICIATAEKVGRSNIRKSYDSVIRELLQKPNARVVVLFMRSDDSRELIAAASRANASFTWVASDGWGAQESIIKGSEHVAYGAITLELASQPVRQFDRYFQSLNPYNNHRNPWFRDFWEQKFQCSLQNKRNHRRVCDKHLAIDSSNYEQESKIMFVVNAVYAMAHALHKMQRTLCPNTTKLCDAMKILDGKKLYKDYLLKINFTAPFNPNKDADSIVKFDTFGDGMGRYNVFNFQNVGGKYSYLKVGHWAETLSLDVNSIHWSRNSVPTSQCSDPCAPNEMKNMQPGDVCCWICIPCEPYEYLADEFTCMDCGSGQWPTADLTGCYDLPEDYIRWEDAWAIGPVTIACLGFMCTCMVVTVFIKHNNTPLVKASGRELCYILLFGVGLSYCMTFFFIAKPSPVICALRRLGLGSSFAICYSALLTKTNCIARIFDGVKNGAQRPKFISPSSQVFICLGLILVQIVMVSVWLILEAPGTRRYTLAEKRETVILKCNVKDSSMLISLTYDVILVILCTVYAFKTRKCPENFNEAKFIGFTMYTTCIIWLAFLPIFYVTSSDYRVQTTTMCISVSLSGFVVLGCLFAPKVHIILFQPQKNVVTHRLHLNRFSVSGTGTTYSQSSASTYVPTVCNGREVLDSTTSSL

[25] = molecular target: Metabotropic glutamate receptor 1 (Homo sapiens, UniProt Q13255); experiment: Agonist activity at human recombinant mGlu1 receptor expressed in AV12 cells assessed as stimulation of Ca2+ mobilization after 1 hr by FLIPR assay; format: functional, cell-based
[26] = molecular target: Metabotropic glutamate receptor 4 (Homo sapiens, UniProt Q14833); experiment: Agonist activity at human recombinant mGlu4 receptor expressed in AV12 cells assessed as stimulation of Ca2+ mobilization after 1 hr by FLIPR assay; format: functional, cell-based
Chain of Metabotropic glutamate receptor 4 (Q14833 whole entry): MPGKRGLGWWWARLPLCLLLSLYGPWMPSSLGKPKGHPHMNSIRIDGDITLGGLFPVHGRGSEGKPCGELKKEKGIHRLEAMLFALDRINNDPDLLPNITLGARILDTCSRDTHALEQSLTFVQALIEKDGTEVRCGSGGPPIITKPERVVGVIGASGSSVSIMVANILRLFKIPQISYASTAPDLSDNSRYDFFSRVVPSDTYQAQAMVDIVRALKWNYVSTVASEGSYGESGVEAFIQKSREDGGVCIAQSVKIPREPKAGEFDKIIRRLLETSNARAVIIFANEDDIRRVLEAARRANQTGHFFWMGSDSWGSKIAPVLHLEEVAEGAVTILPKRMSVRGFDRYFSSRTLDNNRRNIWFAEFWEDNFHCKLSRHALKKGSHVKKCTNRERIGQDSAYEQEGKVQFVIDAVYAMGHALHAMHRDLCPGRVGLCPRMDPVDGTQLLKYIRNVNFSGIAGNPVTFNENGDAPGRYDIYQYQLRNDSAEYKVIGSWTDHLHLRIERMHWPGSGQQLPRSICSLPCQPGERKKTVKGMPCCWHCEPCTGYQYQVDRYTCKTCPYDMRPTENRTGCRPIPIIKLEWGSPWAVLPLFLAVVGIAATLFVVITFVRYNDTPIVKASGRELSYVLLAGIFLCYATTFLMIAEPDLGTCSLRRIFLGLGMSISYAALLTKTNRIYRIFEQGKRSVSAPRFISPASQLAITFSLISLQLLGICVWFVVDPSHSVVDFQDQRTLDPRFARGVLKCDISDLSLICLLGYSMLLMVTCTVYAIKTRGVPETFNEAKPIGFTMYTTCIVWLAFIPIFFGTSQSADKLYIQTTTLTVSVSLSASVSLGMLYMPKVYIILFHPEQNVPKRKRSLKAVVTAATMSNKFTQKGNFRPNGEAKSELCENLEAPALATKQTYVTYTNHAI

[27] = molecular target: Metabotropic glutamate receptor 5 (Homo sapiens, UniProt P41594); experiment: Agonist activity at human recombinant mGlu5 receptor expressed in AV12 cells assessed as stimulation of Ca2+ mobilization after 1 hr by FLIPR assay; format: functional, cell-based
[28] = molecular target: Metabotropic glutamate receptor 6 (Homo sapiens, UniProt O15303); experiment: Agonist activity at human recombinant mGlu6 receptor expressed in AV12 cells assessed as inhibition of forskolin-stimulated cAMP production after 1 hr by fluorescence assay; format: functional, cell-based
[29] = molecular target: Metabotropic glutamate receptor 7 (Homo sapiens, UniProt Q14831); experiment: Antagonist activity at human recombinant mGlu7 receptor expressed in AV12 cells assessed as inhibition of glutamate-stimulated Ca2+ mobilization after 1 hr by FLIPR assay; format: functional, cell-based
[30] = molecular target: T1, Metabotropic glutamate receptor 8 (Homo sapiens, UniProt O00222); experiment: Agonist activity at human recombinant mGlu8 receptor expressed in AV12 cells assessed as stimulation of Ca2+ mobilization after 1.5 hrs by FLIPR assay; format: functional, cell-based
T1 sequence (O00222 whole entry): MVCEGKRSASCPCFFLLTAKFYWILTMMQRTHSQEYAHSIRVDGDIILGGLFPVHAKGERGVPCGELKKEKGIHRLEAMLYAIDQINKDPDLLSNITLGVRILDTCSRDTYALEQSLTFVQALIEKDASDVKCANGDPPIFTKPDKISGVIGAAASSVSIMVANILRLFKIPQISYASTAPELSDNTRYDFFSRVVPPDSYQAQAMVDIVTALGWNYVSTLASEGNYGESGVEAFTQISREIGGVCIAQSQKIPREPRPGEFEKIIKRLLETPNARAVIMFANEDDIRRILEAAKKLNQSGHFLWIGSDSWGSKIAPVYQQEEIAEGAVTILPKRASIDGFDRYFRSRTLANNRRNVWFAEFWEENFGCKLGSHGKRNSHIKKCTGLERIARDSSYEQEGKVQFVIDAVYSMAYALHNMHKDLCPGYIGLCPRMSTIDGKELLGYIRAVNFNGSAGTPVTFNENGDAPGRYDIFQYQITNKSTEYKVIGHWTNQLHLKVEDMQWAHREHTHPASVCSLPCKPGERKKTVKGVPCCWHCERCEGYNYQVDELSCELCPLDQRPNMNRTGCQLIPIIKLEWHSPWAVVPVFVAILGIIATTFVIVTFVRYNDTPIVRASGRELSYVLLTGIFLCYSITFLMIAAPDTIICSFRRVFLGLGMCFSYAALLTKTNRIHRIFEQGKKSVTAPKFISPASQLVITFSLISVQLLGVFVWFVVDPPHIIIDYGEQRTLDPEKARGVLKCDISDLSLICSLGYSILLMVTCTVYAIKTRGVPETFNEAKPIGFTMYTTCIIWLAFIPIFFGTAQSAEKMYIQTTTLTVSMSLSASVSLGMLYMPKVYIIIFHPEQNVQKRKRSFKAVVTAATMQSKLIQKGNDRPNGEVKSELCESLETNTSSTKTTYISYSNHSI

[31] = molecular target: T1, Metabotropic glutamate receptor 8; experiment: Antagonist activity at human recombinant mGlu8 receptor expressed in AV12 cells assessed as inhibition of glutamate-stimulated Ca2+ mobilization after 1 hr by FLIPR assay; format: functional, cell-based
[32] = Drug level in Sprague-Dawley rat cerebrospinal fluid at 10 mg/kg, ip after 0.5 hrs; format: ADME, organism-based; conditions: read-out: Drug uptake; method in brief: as §5
[33] = Drug level in Sprague-Dawley rat cerebrospinal fluid at 10 mg/kg, ip after 1 hr; format: ADME, organism-based; conditions: read-out: Drug uptake; method in brief: as §5
[34] = Drug level in Sprague-Dawley rat cerebrospinal fluid at 10 mg/kg, ip after 4 hrs; format: ADME, organism-based; conditions: read-out: Drug uptake; method in brief: as §5
[35] = organism: Rattus norvegicus; experiment: Toxicity in Sprague-Dawley rat assessed as impairment of neuromuscular coordination at 300 nM of cerebrospinal fluid concentration by rotarod test; format: organism-based; conditions: in vivo, 0.3 µM

Chain of Voltage-gated inwardly rectifying potassium channel KCNH2 (Q12809 whole entry): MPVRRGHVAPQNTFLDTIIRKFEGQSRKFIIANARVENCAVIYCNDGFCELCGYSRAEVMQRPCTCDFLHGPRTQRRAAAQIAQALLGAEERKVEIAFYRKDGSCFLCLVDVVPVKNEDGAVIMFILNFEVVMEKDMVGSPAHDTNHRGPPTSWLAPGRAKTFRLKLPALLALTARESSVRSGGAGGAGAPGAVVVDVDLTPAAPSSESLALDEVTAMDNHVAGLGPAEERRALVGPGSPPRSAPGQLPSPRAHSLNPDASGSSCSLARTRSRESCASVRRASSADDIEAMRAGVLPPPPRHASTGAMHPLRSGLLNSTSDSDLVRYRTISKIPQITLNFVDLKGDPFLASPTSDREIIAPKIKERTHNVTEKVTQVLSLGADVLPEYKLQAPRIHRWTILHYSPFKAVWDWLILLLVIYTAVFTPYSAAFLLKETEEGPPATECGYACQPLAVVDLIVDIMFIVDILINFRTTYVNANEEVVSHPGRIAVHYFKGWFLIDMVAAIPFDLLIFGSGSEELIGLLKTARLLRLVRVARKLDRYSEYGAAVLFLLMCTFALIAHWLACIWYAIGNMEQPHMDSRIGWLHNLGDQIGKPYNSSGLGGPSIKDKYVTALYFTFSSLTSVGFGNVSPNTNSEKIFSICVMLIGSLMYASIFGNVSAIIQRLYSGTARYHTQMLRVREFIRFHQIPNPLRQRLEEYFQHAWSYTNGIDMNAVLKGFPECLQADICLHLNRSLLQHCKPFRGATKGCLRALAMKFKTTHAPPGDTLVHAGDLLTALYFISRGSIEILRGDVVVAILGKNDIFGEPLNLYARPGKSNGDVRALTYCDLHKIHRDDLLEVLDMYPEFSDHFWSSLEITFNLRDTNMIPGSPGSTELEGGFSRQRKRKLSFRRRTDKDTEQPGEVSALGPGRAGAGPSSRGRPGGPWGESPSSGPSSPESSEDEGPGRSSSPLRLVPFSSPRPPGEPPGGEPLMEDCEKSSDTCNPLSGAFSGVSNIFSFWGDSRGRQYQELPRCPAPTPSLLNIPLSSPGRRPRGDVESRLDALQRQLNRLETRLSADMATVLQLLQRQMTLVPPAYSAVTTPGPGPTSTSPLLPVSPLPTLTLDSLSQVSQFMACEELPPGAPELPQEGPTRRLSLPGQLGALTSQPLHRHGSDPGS

What does the source list for N[C@@]1(C(=O)O)C[C@@H](Sc2nc[nH]n2)[C@H]2[C@H](C(=O)O)[C@H]21?
inhibition (INH) [1]: Not Active; EC50 [2]: 0.0463 µM; EC50 [3]: 2.18 µM; EC50 [4]: 2.83 µM; EC50 [5]: 1.17 µM; solubility [6]: > 100 µM; metabolised at 2 µM [7]: < 10%; metabolised at 2 µM [8]: < 10%; inhibition at 10 µM [9]: < 10%; fraction unbound [10]: > 0.98; Vd [11]: 1.01 L/kg; Cmax [12]: 220 nM; half-life [13]: 3.7 h; bioavailability [14]: 4%; Tmax [15]: 0.33 h; Cmax [16]: 31100 nM; Tmax [17]: 0.5 h; half-life [18]: 5.2 h; bioavailability [19]: 88%; concentration at 1 h [20]: 23600 nM; concentration at 4 h [21]: 700 nM; concentration at 0.5 h [22]: 97.3 nM; EC50 [23]: 0.0211 µM; IC50 [24]: 2.73 µM; EC50 [25]: > 25 µM; EC50 [26]: > 25 µM; EC50 [27]: > 25 µM; EC50 [28]: 3.45 µM; IC50 [29]: > 12.5 µM; EC50 [30]: > 25 µM; IC50 [31]: > 12.5 µM; concentration at 0.5 h [32]: 235 nM; concentration at 1 h [33]: 272 nM; concentration at 4 h [34]: 86.7 nM; Activity [35]: Toxic
